The text below walks through data of ChEMBL document CHEMBL4321796, “Proteolysis Targeting Chimeras for the Selective Degradation of Mcl-1/Bcl-2 Derived from Nonselective Target Binding Ligands” (J Med Chem, 2019).

Calls of active or inactive are those of the source. The calls are words filed in the database; no cut-off is given here. Some results are limits rather than exact numbers.

Experiment [1] has as its target T1, Protein cereblon/Induced myeloid leukemia cell differentiation protein Mcl-1 (Homo sapiens, UniProt Q07820+Q96SW2). Briefly: Induction of CRBN-mediated Mcl-1 degradation in human HeLa cells at 10 uM pretreated with CRBN inhibitor pomalidomide followed by compound addition by Western blot analysis. The format is cell-based. (In general: In western blotting, separated proteins are transferred to a membrane and probed.)
Target sequence in this assay (Q07820 whole entry, looked up): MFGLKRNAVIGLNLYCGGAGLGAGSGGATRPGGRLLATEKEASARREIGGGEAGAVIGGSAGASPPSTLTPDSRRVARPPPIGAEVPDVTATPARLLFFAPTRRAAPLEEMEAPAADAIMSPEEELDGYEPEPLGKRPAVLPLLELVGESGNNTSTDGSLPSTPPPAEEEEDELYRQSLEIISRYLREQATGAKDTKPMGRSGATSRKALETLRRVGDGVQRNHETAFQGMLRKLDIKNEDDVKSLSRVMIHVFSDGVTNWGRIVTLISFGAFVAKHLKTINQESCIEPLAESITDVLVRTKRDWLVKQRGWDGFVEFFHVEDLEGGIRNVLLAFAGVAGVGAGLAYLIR
Target sequence in this assay (Q96SW2 whole entry, looked up): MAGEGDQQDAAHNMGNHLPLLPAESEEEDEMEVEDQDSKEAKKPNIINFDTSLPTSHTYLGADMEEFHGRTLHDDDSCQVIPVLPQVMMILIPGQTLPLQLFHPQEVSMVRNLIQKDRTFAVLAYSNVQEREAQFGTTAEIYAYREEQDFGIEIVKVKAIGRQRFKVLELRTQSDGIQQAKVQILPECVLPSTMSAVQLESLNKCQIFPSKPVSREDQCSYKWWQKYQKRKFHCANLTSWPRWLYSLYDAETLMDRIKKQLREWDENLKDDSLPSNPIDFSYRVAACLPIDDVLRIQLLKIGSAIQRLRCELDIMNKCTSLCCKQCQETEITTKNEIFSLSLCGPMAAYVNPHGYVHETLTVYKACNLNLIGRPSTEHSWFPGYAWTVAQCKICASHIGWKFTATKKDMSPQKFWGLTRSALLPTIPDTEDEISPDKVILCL

Experiment [2] addresses T2, Protein cereblon/Apoptosis regulator Bcl-2 (Homo sapiens, UniProt P10415+Q96SW2). Nature of the experiment: Induction of CRBN-mediated Bcl-2 degradation in human HeLa cells assessed as relative abundance at 10 uM measured at 2 hrs by Western blot analysis (reference value: 1). The format is cell-based. The procedure, abridged:
(§1)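 HeLa cells in DMEM with 10% FBS, exposed to 10 µM compound over a 0–24 h time course. Mcl-1 and Bcl-2 detected by immunoblot (NP-40 lysis, BCA-equalized SDS-PAGE, PVDF, ECL) and quantified relative to DMSO control; mean ± s.d., n=3 independent samples.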

In experiment [3] the target is T2, Protein cereblon/Apoptosis regulator Bcl-2. Briefly: Induction of CRBN-mediated Bcl-2 degradation in human HeLa cells assessed as relative abundance at 10 uM measured at 16 hrs by Western blot analysis (reference value: 1). The format is cell-based. The procedure, abridged:
as §1

Another experiment concerns HeLa. Nature of the experiment: Induction of CRBN-mediated tubulin degradation in human HeLa cells at 10 uM incubated for 12 hrs by Western blot analysis. The format is cell-based. The procedure, abridged: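 HeLa cells (DMEM, 10% FBS, 37 °C, 5% CO2) treated 12 h with compound (10 µM, or 0–10 µM gradient; time course 0–24 h at 10 µM). Lysis in NP-40 buffer with protease inhibitors, equal protein loaded for SDS-PAGE and immunoblotting. Bands quantified relative to DMSO control. n=3 independent samples.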

The target of experiment [4] is T1, Protein cereblon/Induced myeloid leukemia cell differentiation protein Mcl-1. Briefly: Induction of CRBN-mediated Mcl-1 degradation in human HeLa cells assessed as Mcl-1 level at 10 uM after 12 hrs by Western blot analysis relative to control. In kind it is cell-based.
Target sequence in this assay (Q07820 whole entry, looked up): as the sequence (Q07820 whole entry, looked up) above
Target sequence in this assay (Q96SW2 whole entry, looked up): as the sequence (Q96SW2 whole entry, looked up) above
The target is the same in experiment [5]. Nature of the experiment: Induction of CRBN-mediated Mcl-1 degradation in human HeLa cells at 10 uM measured at 12 hrs by Western blot analysis relative to control. The format is cell-based. The procedure, abridged:
as §1
Target sequence in this assay (Q07820 whole entry, looked up): as the sequence (Q07820 whole entry, looked up) above
Target sequence in this assay (Q96SW2 whole entry, looked up): as the sequence (Q96SW2 whole entry, looked up) above

The target in experiment [6] is T2, Protein cereblon/Apoptosis regulator Bcl-2. Briefly: Induction of CRBN-mediated Bcl-2 degradation in human HeLa cells assessed as relative abundance at 1 uM after 12 hrs by Western blot analysis (reference value: 1). The format is cell-based.
The subject of another experiment is NCI-H23. Briefly: Cytotoxicity against human H23 cells assessed as effect on PARP cleavage at 0.3 to 10 uM incubated for 12 hrs by Western blot analysis. In kind it is functional, cell-based. The procedure, abridged: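 H23 cells grown in RPMI1640 with 10% FBS at 37°C, 5% CO2, treated 12 h over a concentration gradient. Mcl-1 and PARP cleavage read by immunoblot: NP-40 lysis buffer with protease inhibitors, BCA-normalized SDS-PAGE, PVDF, ECL detection; n=3 independent samples.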

For experiment [7], the target named is T1, Protein cereblon/Induced myeloid leukemia cell differentiation protein Mcl-1. Nature of the experiment: Induction of CRBN-mediated Mcl-1 degradation in human HeLa cells at 10 uM pretreated with proteasome inhibitor MG-132 followed by compound addition by Western blot analysis. In kind it is cell-based.
Target sequence in this assay (Q07820 whole entry, looked up): as the sequence (Q07820 whole entry, looked up) above
Target sequence in this assay (Q96SW2 whole entry, looked up): as the sequence (Q96SW2 whole entry, looked up) above
For experiment [8] the target is unchanged. Nature of the experiment: Induction of CRBN-mediated Mcl-1 degradation in human HeLa cells assessed as relative abundance at 10 uM measured at 16 hrs by Western blot analysis (reference value: 1). In kind it is cell-based. The procedure, abridged: as §1
Target sequence in this assay (Q07820 whole entry, looked up): as the sequence (Q07820 whole entry, looked up) above
Target sequence in this assay (Q96SW2 whole entry, looked up): as the sequence (Q96SW2 whole entry, looked up) above
For experiment [9] the target is unchanged. Nature of the experiment: Induction of CRBN-mediated Mcl-1 degradation in human HeLa cells assessed as Mcl-1 removal activity measured at 12 hrs by Western blot analysis. In kind it is cell-based.
Target sequence in this assay (Q07820 whole entry): as the sequence (Q07820 whole entry, looked up) above
Target sequence in this assay (Q96SW2 whole entry): as the sequence (Q96SW2 whole entry, looked up) above
In experiment [10] the target is T2, Protein cereblon/Apoptosis regulator Bcl-2. Nature of the experiment: Induction of CRBN-mediated Bcl-2 degradation in human HeLa cells assessed as relative abundance at 3 uM after 12 hrs by Western blot analysis (reference value: 1). The format is cell-based.
Experiment [11] has as its target T1, Protein cereblon/Induced myeloid leukemia cell differentiation protein Mcl-1. Nature of the experiment: Induction of CRBN-mediated Mcl-1 degradation in human HeLa cells assessed as relative abundance at 10 uM measured at 24 hrs by Western blot analysis (reference value: 1). The format is cell-based. The procedure, abridged:
as §1
Target sequence in this assay (Q07820 whole entry, looked up): as the sequence (Q07820 whole entry, looked up) above
Target sequence in this assay (Q96SW2 whole entry, looked up): as the sequence (Q96SW2 whole entry, looked up) above

Experiment [12] concerns the target Protein cereblon/Bcl-2-like protein 1 (Homo sapiens) (UniProt Q07817+Q96SW2). Nature of the experiment: Induction of CRBN-mediated Bcl-xl degradation in human HeLa cells at 10 uM incubated for 12 hrs by Western blot analysis. The format is cell-based.
Experiment [13] addresses T2, Protein cereblon/Apoptosis regulator Bcl-2. Nature of the experiment: Induction of CRBN-mediated Bcl-2 degradation in human HeLa cells assessed as reduction in Bcl-2 level at 10 uM after 12 hrs by Western blot analysis. The format is cell-based.

T2 sequence (P10415 whole entry, looked up): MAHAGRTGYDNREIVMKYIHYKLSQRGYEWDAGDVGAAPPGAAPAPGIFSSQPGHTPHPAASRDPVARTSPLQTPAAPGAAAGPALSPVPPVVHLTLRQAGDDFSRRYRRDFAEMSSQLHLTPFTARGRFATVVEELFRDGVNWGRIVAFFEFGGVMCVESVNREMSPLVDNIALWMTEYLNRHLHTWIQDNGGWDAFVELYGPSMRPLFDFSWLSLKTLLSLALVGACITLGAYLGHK
T2 sequence (Q96SW2 whole entry, looked up): as the sequence (Q96SW2 whole entry, looked up) above
Sequence of Protein cereblon/Bcl-2-like protein 1 (Homo sapiens) (Q07817 whole entry, looked up): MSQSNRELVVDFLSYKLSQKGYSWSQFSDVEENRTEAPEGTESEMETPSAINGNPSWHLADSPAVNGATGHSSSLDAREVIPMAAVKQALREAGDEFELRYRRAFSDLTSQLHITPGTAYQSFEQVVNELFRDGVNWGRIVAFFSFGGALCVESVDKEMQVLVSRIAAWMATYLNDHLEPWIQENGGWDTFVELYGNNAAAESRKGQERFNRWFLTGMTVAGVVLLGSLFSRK
Sequence of Protein cereblon/Bcl-2-like protein 1 (Homo sapiens) (Q96SW2 whole entry, looked up): as the sequence (Q96SW2 whole entry, looked up) above

`O=C(CCCCC(=O)NCCN1C(=O)c2cccc3c(Sc4ccc(Br)cc4)ccc(c23)C1=O)NCCCCCCNc1cccc2c1C(=O)N(C1CCC(=O)NC1=O)C2=O` (stereo not given): the result (in experiment [1]; in the experiment on HeLa; in [7]; in [12]; in experiment [13]) was inactive. For the same compound, the fold change (FC) was 1.1 in experiment [2]; 1 in [3]; 0.9 to 1 in experiment [6]; 0.4 in [8]; 1 in experiment [10]; 0.9 in [11]. Also, the Activity is less than 10% in experiment [4] and 80% in experiment [5]. The result in the experiment on NCI-H23 was Active. Also, the DC50 (as a rule, the concentration giving 50% degradation) in experiment [9] was found to be 700 nM.
